Test results from ChEMBL document CHEMBL3272018, “Synthesis of aziridinylallylaminophosphine oxides and sulfides as potential adjuvant cancer chemotherapeutic agents” (J Med Chem, 1976).
The source made the active and inactive calls. The rule behind the calls is not given here.

Experiments:
L1210 [1] = experiment: In vivo antitumor activity against mouse L1210 cells in prognostic scoring system assessed as survival rate at 7 mg/kg, qd administered for 15 days; format: functional, organism-based; set-up: dose 7 mg/kg
Procedure, shortened: (§1)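 L1210 leukaemia in mice, run as an ascites tumour system. Injections were once daily for 9 or 15 days, or as a single dose. Response is the increase in survival time, given as T/C %, treated over untreated controls; a larger value means more activity. Weight change is the treated-group mean minus the control-group mean, in grams.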

[2] = Toxicity in rat allografted with rat Walker 256 cells intramuscularly; format: organism-based
W256 [3] = experiment: Antitumor activity against cytoxan-resistant rat Walker 256 cells intramuscularly allografted in rat assessed as survival rate at 25 mg/kg, qd administered for 5 days; format: functional, organism-based; set-up: dose 25 mg/kg
Procedure, shortened: (§2)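 Rats bearing Walker 256 carcinoma as a solid tumor; lines 1-8 use a cytoxan-resistant Walker 256 subline. Dosed once daily for 5 days. Treated (T) and untreated control (C) groups are compared, and the response is given as T/C percentage, reflecting increase in survival time. Host weight change is the average weight change of the test group minus that of the controls, in grams.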

W256 [4] = experiment: Antitumor activity against cytoxan-resistant rat Walker 256 cells intramuscularly allografted in rat assessed as tumor growth inhibition at 6 mg/kg, qd administered for 5 days relative to control; format: functional; settings: W256, im, 120 h, route intramuscular, read-out: TGI
Procedure, shortened: (§3)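 Dosed once daily for 5 days. Response is tumor progression in treated (T) versus untreated control (C) animals, expressed as T/C percentage. Host weight change is reported as the average net weight change of the test group minus that of the controls, in grams.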

L1210 [5] = experiment: In vivo antitumor activity against mouse L1210 cells in prognostic scoring system assessed as survival rate at 11 mg/kg, qd administered for 15 days; format: functional, organism-based; set-up: dose 11 mg/kg; procedure, shortened: as §1
Rattus norvegicus [6] = experiment: Toxicity in rat allografted with cytoxan-resistant rat Walker 256 cells intramuscularly assessed as change in body weight at 3 mg/kg, qd administered for 5 days; format: organism-based; set-up: dose 3 mg/kg, route intramuscular; settings: in vivo, im, 120 h
Procedure, shortened: (§4)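 Walker 256 carcinoma solid-tumour system in rats (parent line, or the line resistant to cytoxan). Dosing was one injection per day for 5 days. Toxicity was taken as the average net body-weight change of the treated group minus the average net weight change of the untreated tumour-bearing controls, in grams.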

Rattus norvegicus [7] = experiment: Toxicity in rat allografted with rat Walker 256 cells intramuscularly assessed as change in body weight at 12 mg/kg, qd administered for 5 days; format: organism-based; set-up: dose 12 mg/kg, route intramuscular; settings: in vivo, im, 120 h; procedure, shortened: as §4
W256 [8] = experiment: Antitumor activity against cytoxan-resistant rat Walker 256 cells intramuscularly allografted in rat assessed as tumor growth inhibition at 3 mg/kg, qd administered for 5 days relative to control; format: functional; settings: W256, im, 120 h, route intramuscular, read-out: TGI; procedure, shortened: as §3
W256 [9] = experiment: Antitumor activity against rat Walker 256 cells intramuscularly allografted in rat assessed as survival rate at 12 mg/kg, qd administered for 5 days; format: functional, organism-based; set-up: dose 12 mg/kg; procedure, shortened: as §2
W256 [10] = experiment: Antitumor activity against cytoxan-resistant rat Walker 256 cells intramuscularly allografted in rat assessed as survival rate at 6 mg/kg, qd administered for 5 days; format: functional, organism-based; set-up: dose 6 mg/kg; procedure, shortened: as §2
L1210 [11] = experiment: In vivo antitumor activity against mouse L1210 cells in prognostic scoring system assessed as survival rate at 3 mg/kg, qd administered for 15 days; format: functional, organism-based; set-up: dose 3 mg/kg; procedure, shortened: as §1
W256 [12] = experiment: Antitumor activity against rat Walker 256 cells intramuscularly allografted in rat assessed as tumor growth inhibition at 12 mg/kg, qd administered for 5 days relative to control; format: functional; settings: W256, im, 120 h, route intramuscular, read-out: TGI
Procedure, shortened: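 Walker 256 carcinoma grown as a solid tumour in rats, with one injection daily for 5 days. Response is given as T/C %, the treated-group measure over the untreated-control tumour measure; a smaller value means more activity. Host toxicity is the mean net weight change of treated minus control animals, in grams.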

L1210 [13] = experiment: In vivo antitumor activity against mouse L1210 cells in prognostic scoring system […] at 5 mg/kg, qd administered for 15 days relative to control; format: functional; settings: L1210, 360 h, read-out: TGI
W256 [14] = experiment: Antitumor activity against cytoxan-resistant rat Walker 256 cells intramuscularly allografted in rat assessed as survival rate at 12 mg/kg, qd administered for 5 days; format: functional, organism-based; set-up: dose 12 mg/kg; procedure, shortened: as §2
W256 [15] = experiment: Antitumor activity against cytoxan-resistant rat Walker 256 cells intramuscularly allografted in rat assessed as tumor growth inhibition at 25 mg/kg, qd administered for 5 days relative to control; format: functional; settings: W256, im, 120 h, route intramuscular, read-out: TGI; procedure, shortened: as §3
W256 [16] = experiment: Antitumor activity against rat Walker 256 cells intramuscularly allografted in rat assessed as tumor growth inhibition; format: functional; settings: W256, im; procedure, shortened: as §3
Rattus norvegicus [17] = experiment: Toxicity in rat allografted with cytoxan-resistant rat Walker 256 cells intramuscularly assessed as change in body weight at 25 mg/kg, qd administered for 5 days; format: organism-based; set-up: dose 25 mg/kg, route intramuscular; settings: in vivo, im, 120 h; procedure, shortened: as §4
W256 [18] = experiment: Antitumor activity against cytoxan-resistant rat Walker 256 cells intramuscularly allografted in rat assessed as tumor growth inhibition at 12 mg/kg, qd administered for 5 days relative to control; format: functional; settings: W256, im, 120 h, route intramuscular, read-out: TGI; procedure, shortened: as §3
W256 [19] = experiment: Antitumor activity against cytoxan-resistant rat Walker 256 cells intramuscularly allografted in rat assessed as survival rate at 3 mg/kg, qd administered for 5 days; format: functional, organism-based; set-up: dose 3 mg/kg; procedure, shortened: as §2
[20] = Therapeutic index, ratio of LD50 for rat allografted with rat Walker 256 cells to ED10 for antitumor activity against rat Walker 256 cells intramuscularly allografted in rat; format: cell-based; settings: read-out: TI
Procedure, shortened: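 Therapeutic index is LD50/ED10 in the Walker 256 solid tumour system. ED10 is the dose giving a 10% tumour weight reduction, with values extrapolated from dose-response data.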

Rattus norvegicus [21] = experiment: Toxicity in rat allografted with cytoxan-resistant rat Walker 256 cells intramuscularly assessed as change in body weight at 6 mg/kg, qd administered for 5 days; format: organism-based; set-up: dose 6 mg/kg, route intramuscular; settings: in vivo, im, 120 h; procedure, shortened: as §4
L1210 [22] = experiment: In vivo antitumor activity against mouse L1210 cells in prognostic scoring system assessed as survival rate at 5 mg/kg, qd administered for 15 days; format: functional, organism-based; set-up: dose 5 mg/kg; procedure, shortened: as §1
Rattus norvegicus [23] = experiment: Toxicity in rat allografted with cytoxan-resistant rat Walker 256 cells intramuscularly assessed as change in body weight at 12 mg/kg, qd administered for 5 days; format: organism-based; set-up: dose 12 mg/kg, route intramuscular; settings: in vivo, im, 120 h; procedure, shortened: as §4

C=CCN(CC=C)P(=O)(N(CC=C)CC=C)N1CC1
Activity (L1210 [1]): Active
LD50 [2]: 75 mg/kg
Activity (W256 [3]): Active
inhibition in vivo at 6 mg/kg (W256 [4]): 70%
Activity (L1210 [5]): Active
Activity (Rattus norvegicus [6]): -1 g
Activity (Rattus norvegicus [7]): -1 g
inhibition in vivo at 3 mg/kg (W256 [8]): 84%
Activity (W256 [9]): Active
Activity (W256 [10]): Active
Activity (L1210 [11]): Active
inhibition in vivo at 12 mg/kg (W256 [12]): 0%
inhibition in vivo at 5 mg/kg (L1210 [13]): 155%
Activity (W256 [14]): Active
inhibition in vivo at 25 mg/kg (W256 [15]): 52%
ED10 (W256 [16]): 2.5 mg/kg
Activity (Rattus norvegicus [17]): -28 g
inhibition in vivo at 12 mg/kg (W256 [18]): 66%
Activity (W256 [19]): Active
selectivity ratio [20]: 30
Activity (Rattus norvegicus [21]): -7 g
Activity (L1210 [22]): Active
Activity (Rattus norvegicus [23]): -4 g
